Reference: PMC2650427 (Bioconjugate chemistry, 2008)
Read-outs that look alike come from different tables or passages of the source. Marks after values point to notes of the source that are not given here.

Legend:
[1] = Determination of τm by 17O transverse relaxation rate measurements; assay type: physicochemical; details: variable temperature 17O NMR at 54 MHz, 15–20 mM, pH 7.40; calculated at 25 °C
NIH/3T3 cells = experiment: MR imaging and T1 analysis of labelled cells; assay type: cell-based; details: 1.0 mM, 4 h, washes at 1 hour intervals, T1-weighted, 14.1 T
Relaxivity = assay type: physicochemical; details: 100 mM phosphate buffer, pH 7.4, ambient temperature (~25 °C); saturation recovery; assessed in duplicate
[2] = In vitro cleavage by disulfide exchange with GSH; assay type: physicochemical; details: 1.0 mM in DPBS, 37 °C, 4 h; GSH at 4 times the contrast agent; HPLC-MS ion count
Method in brief: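 Disulfide-linked Gd(III)-DTPA–octaarginine test compound was incubated with increasing GSH (0.25 to 4 equivalents) in 1.0 mM DPBS. Start times were staggered so each sample had 4 h at 37 °C before LC-MS. Separation used a C18 column (4.6 × 250 mm, 5 µm) at 1.0 mL/min with a water/MeCN gradient of 0–60% MeCN over 40 min. Total ion counts of the GSH-exchange product and of the starting material were compared.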

[3] = calculated at 25 °C; cited from earlier work
[4] = cited from earlier work

Gd(III)-DTPA-SS-Arg8 [compound 4]
τm (mean residence lifetime of coordinated water) [1]: 1327 ns
MR image intensity after leaching (NIH/3T3 cells): little loss of signal intensity
Relaxivity, 600 MHz (14.1 T) (Relaxivity): 3.46 mM⁻¹ s⁻¹
Completeness of disulfide cleavage at 4:1 GSH [2]: complete cleavage is not obtainable

Gd(III)-DOTA-SS-Arg8 [compound 3]
τm (mean residence lifetime of coordinated water) [1]: 840 ns
MR image intensity after leaching (NIH/3T3 cells): little loss of signal intensity
Relaxivity, 600 MHz (14.1 T) (Relaxivity): 3.52 mM⁻¹ s⁻¹

O=C([O-])CN(CCN(CC(=O)[O-])CC(=O)O)CCN(CC(=O)[O-])CC(=O)O.[Gd+3] [Gd(III)-DTPA]
τm (mean residence lifetime of coordinated water) [3]: 303 ^e ns
Relaxivity, 600 MHz (14.1 T) (Relaxivity): 2.09 mM⁻¹ s⁻¹
q (number of bound water molecules) [4]: 1.2 ^d

O=C([O-])CN1CCN(CC(=O)[O-])CCN(CC(=O)O)CCN(CC(=O)[O-])CC1.[Gd+3] [Gd(III)-DOTA]
τm (mean residence lifetime of coordinated water) [3]: 243 ^e ns
Relaxivity, 600 MHz (14.1 T) (Relaxivity): 2.12 mM⁻¹ s⁻¹
q (number of bound water molecules) [4]: 1.2 ^d
